One test concerns HeLa. Description: Concentration tested for 50% of TNF- alpha induce HeLa cell protection was determined. Format: functional, cell-based. The note with it: Homo sapiens. The essentials:
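HeLa cells were treated with TNF-α to induce apoptosis, with inhibitor present. Viability was quantified by calcein AM uptake. The value is the inhibitor concentration giving 50% cell protection.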

Another test deals with T1, Caspase-9 (Homo sapiens, UniProt P55211).
T1 sequence (P55211 whole entry): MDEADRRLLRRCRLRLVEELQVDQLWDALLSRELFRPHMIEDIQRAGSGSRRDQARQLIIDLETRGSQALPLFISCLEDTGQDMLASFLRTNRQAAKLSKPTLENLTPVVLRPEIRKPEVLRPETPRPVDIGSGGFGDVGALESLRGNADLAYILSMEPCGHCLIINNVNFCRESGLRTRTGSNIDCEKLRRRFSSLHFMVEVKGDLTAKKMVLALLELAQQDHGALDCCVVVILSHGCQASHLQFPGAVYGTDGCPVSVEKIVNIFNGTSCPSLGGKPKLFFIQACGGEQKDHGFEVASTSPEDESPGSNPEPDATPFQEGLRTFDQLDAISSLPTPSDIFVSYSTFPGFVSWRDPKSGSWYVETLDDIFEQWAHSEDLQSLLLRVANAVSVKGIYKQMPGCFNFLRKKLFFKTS
The test is described as follows: Inhibitory concentration against Caspase-9.

In a further test the target is T2, Caspase-7 (Homo sapiens, UniProt P55210).
T2 sequence (P55210 whole entry): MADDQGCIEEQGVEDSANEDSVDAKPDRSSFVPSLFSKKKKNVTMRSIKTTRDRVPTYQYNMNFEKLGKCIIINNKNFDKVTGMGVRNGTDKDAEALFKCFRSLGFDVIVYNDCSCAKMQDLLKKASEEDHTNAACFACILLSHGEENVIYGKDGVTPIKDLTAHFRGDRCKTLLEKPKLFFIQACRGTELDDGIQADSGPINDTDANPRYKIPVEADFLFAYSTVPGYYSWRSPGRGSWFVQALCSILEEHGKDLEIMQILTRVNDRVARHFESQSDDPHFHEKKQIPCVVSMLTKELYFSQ
The test is described as follows: Inhibitory concentration against Caspase-7.

The subject of test [1] is Mus musculus. The test is described as follows: Survival of mice with 0.25 mg/kg of compound treatment after induction of apoptosis by anti-Fas antibody at 3 hr (n=6). The test is classed as functional. The essentials:
(§1)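 Mice received an IV injection of anti-Fas monoclonal antibody; untreated controls received 8 µg. Five minutes later they received an IV dose of inhibitor in an aqueous vehicle containing 50 mM Tris–HCl, or vehicle alone. Six mice per group. Survivors were counted at 1, 3, 6 and 24 h and at 3 days, when the experiment ended, and reported as a percentage of each group.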

The subject of test [2] is Mus musculus. The test is described as follows: Survival of mice with 1 mg/kg of compound treatment after induction of apoptosis by anti-Fas antibody at 3 days(n=6). The test is classed as functional. The note with it: 72 h. The method in brief:
as §1

The target of another test is Caspase-8 (Homo sapiens, UniProt Q14790). The test is described as follows: Inhibitory concentration against Caspase-8.
Sequence of Caspase-8 (Q14790 217-374 limits assumed): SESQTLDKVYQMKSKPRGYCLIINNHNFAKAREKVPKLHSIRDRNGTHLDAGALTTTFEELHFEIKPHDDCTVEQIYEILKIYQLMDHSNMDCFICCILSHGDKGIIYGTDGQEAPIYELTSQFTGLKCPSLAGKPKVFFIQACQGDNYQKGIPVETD
Sequence of Caspase-8 (Q14790 385-479 limits assumed): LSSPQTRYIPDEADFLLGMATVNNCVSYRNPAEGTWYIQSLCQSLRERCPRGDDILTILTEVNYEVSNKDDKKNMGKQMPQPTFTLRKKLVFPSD
The target in test [3] is T3, Calpain-1 catalytic subunit (Homo sapiens, UniProt P07384).
T3 sequence (P07384 whole entry): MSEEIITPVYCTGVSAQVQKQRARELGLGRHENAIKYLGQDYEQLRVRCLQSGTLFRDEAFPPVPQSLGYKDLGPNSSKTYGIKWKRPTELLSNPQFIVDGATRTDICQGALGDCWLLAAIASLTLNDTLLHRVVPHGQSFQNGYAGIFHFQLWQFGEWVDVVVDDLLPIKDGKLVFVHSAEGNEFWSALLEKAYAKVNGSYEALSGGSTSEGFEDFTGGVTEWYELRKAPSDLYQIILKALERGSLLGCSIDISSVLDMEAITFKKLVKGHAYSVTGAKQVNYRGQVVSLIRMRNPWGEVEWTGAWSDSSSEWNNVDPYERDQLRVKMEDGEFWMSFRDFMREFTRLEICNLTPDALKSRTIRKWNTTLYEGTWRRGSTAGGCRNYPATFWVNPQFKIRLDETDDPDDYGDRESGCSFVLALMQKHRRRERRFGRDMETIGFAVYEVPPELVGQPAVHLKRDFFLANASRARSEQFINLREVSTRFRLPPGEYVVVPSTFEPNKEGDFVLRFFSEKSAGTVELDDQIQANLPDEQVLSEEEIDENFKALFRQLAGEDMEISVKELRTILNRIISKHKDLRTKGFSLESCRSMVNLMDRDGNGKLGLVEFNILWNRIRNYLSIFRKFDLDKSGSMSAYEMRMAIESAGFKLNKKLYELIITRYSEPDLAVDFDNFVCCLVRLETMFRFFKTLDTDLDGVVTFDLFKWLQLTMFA
Description: Inhibitory concentration against Calpain 1. The method in brief:
(§2)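 Isolated-enzyme inhibition assays (calpain-1, cathepsin B, factor Xa) tested inhibitor at concentrations up to 100,000 nM. The read-out was IC50.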

For test [4], the system named is Mus musculus. The test is described as follows: Survival of mice with 0 mg/kg of compound treatment after induction of apoptosis by anti-Fas antibody at 1 hr (n=6). The test is classed as functional. The essentials:
as §1

Another test has as its target T4, Caspase-6 (Homo sapiens, UniProt P55212).
T4 sequence (P55212 whole entry): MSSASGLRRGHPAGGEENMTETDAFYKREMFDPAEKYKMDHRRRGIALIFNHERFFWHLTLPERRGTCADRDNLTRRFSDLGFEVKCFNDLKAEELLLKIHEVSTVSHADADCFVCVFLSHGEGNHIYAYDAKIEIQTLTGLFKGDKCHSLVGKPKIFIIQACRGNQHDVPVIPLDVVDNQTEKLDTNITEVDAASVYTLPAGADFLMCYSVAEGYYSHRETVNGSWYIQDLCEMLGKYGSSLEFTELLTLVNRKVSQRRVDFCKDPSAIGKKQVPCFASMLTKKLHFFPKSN
The test is described as follows: Inhibitory concentration against Caspase-6.

The test system of test [5] is Mus musculus. The test is described as follows: Survival of mice with 10 mg/kg of compound treatment after induction of apoptosis by anti-Fas antibody at 3 days(n=6). Format: functional. The note with it: 72 h. The method in brief:
as §1

Test [6] in a line: Inhibitory concentration against Coagulation factor X. The method in brief: as §2
Test [7] concerns Mus musculus. The test is described as follows: Survival of mice with 10 mg/kg of compound treatment after induction of apoptosis by anti-Fas antibody at 24 hr (n=6). Format: functional. The essentials:
as §1

A further test has as its target T5, Caspase-3 (Homo sapiens, UniProt P42574).
T5 sequence (P42574 whole entry): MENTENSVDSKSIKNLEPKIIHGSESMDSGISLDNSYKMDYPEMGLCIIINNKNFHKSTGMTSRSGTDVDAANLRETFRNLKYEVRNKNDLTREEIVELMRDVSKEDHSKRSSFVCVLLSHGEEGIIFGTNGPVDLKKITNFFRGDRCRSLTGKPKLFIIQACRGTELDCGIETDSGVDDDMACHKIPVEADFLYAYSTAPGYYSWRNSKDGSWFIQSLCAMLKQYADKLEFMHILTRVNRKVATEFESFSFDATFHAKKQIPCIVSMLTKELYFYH
The test is described as follows: Inhibitory concentration against human caspase-3.

In test [8] the test system is Mus musculus. Description: Survival of mice with 0.25 mg/kg of compound treatment after induction of apoptosis by anti-Fas antibody at 3 days(n=6). The test is classed as functional. As to conditions: 72 h. The method in brief: as §1
The test system of test [9] is Mus musculus. The test is described as follows: Survival of mice with 0.25 mg/kg of compound treatment after induction of apoptosis by anti-Fas antibody at 24 hr (n=6). Format: functional. The essentials:
as §1

Test [10] deals with Mus musculus. Description: Survival of mice with 0 mg/kg of compound treatment after induction of apoptosis by anti-Fas antibody at 24 hr (n=6). Format: functional. The method in brief: as §1
For test [11], the system named is Mus musculus. The test is described as follows: Survival of mice with 1 mg/kg of compound treatment after induction of apoptosis by anti-Fas antibody at 24 hr (n=6). Format: functional. The method in brief: as §1
Test [12] has as its system Mus musculus. Description: Survival of mice with 1 mg/kg of compound treatment after induction of apoptosis by anti-Fas antibody at 3 hr (n=6). The test is classed as functional. The essentials:
as §1

Test [13] concerns Mus musculus. The test is described as follows: Survival of mice with 0 mg/kg of compound treatment after induction of apoptosis by anti-Fas antibody at 3 hr (n=6). The test is classed as functional. The essentials: as §1
In test [14] the test system is Mus musculus. Description: Survival of mice with 0 mg/kg of compound treatment after induction of apoptosis by anti-Fas antibody at 3 days(n=6). Format: functional. The essentials: as §1
The nature of test [15]: Inhibitory concentration against Caspase-1.
For test [16], the system named is Mus musculus. The test is described as follows: Survival of mice with 10 mg/kg of compound treatment after induction of apoptosis by anti-Fas antibody at 1 hr (n=6). Format: functional. The method in brief:
as §1

The test system of test [17] is Mus musculus. Description: Survival of mice with 1 mg/kg of compound treatment after induction of apoptosis by anti-Fas antibody at 6 hr (n=6). The test is classed as functional. The method in brief: as §1
The test system of test [18] is Mus musculus. Description: Survival of mice with 10 mg/kg of compound treatment after induction of apoptosis by anti-Fas antibody at 3 hr (n=6). Format: functional. The essentials:
as §1

Test [19] relates to Mus musculus. The test is described as follows: Survival of mice with 0 mg/kg of compound treatment after induction of apoptosis by anti-Fas antibody at 6 hr (n=6). Format: functional. The essentials:
as §1

A short description of test [20]: Inhibitory concentration against Cathepsin B. The method in brief: as §2
For test [21], the system named is Mus musculus. The test is described as follows: Survival of mice with 0.25 mg/kg of compound treatment after induction of apoptosis by anti-Fas antibody at 1 hr (n=6). The test is classed as functional. The essentials: as §1
For test [22], the system named is Mus musculus. The test is described as follows: Survival of mice with 10 mg/kg of compound treatment after induction of apoptosis by anti-Fas antibody at 6 hr (n=6). The test is classed as functional. The essentials: as §1
Test [23] relates to Mus musculus. The test is described as follows: Survival of mice with 0.25 mg/kg of compound treatment after induction of apoptosis by anti-Fas antibody at 6 hr (n=6). Format: functional. The essentials: as §1

Consider `CC(C)[C@H](OC(=O)Nc1ccccc1)C(=O)NC(CC(=O)O)C(=O)COc1cc(C(F)(F)F)nn1-c1ccccc1` (some centres undefined), for which, in the test with HeLa, the Concentration amounted to 1100 nM.
For the compound `CC(C)[C@H](NC(=O)Oc1ccccc1)C(=O)NC(CC(=O)O)C(=O)CF` (some centres undefined), the Concentration with HeLa stood at 250 nM.
In the test with HeLa, `CC(C)[C@H](OC(=O)Nc1ccccc1)C(=O)NC(CC(=O)O)C(=O)COC(=O)c1c(Cl)cccc1Cl` (some centres undefined) yielded a Concentration of 1000 nM.
The compound `CC(C)[C@H](OC(=O)Nc1ccc(Cl)cc1Cl)C(=O)NC(CC(=O)O)C(=O)CF` (some centres undefined) showed a Concentration with HeLa of 100 nM.
Regarding `C[C@H](OC(=O)Nc1ccccc1)C(=O)NC(CC(=O)O)C(=O)CF` (some centres undefined), the Concentration in the test on HeLa came out at 1400 nM.
Turning to `CC(C)[C@H](OC(=O)Nc1ccccc1)C(=O)NC(CC(=O)O)C(=O)CF` (some centres undefined), the IC50 against Caspase-9 was 30 nM; at Caspase-7 it was 11 nM; at Caspase-8, 17 nM; in test [3], greater than 100000 nM; at Caspase-6, 50 nM; in [6] it was greater than 100000 nM. Besides, the IC50 at Caspase-3 was 17 nM; in test [15], 12 nM; in test [20], greater than 100000 nM. The survival at 0.25 mg/kg came to 100% in the test with Mus musculus [1]; 0% with Mus musculus [8]; 0% in the test on Mus musculus [9]; 100% with Mus musculus [21]; 0% in the test with Mus musculus [23]. Also, the survival at 1 mg/kg amounted to 0% in the test on Mus musculus [2], 50% in the test on Mus musculus [11], 100% with Mus musculus [12] and 100% with Mus musculus [17]. For the same compound, the Survival with Mus musculus [4], in the test on Mus musculus [10], in the test on Mus musculus [13], in the test with Mus musculus [14] and in the test on Mus musculus [19] was 0% each time. Also, the survival at 10 mg/kg in the test on Mus musculus [5] came to 83%; with Mus musculus [7], 83%; with Mus musculus [16], 100%; in the test with Mus musculus [18], 100%; in the test with Mus musculus [22], 100%. Also, the Concentration in the test with HeLa stood at 200 nM.

(Values after ChEMBL document CHEMBL1142004, “Dipeptidyl aspartyl fluoromethylketones as potent caspase inhibitors: peptidomimetic replacement of the P2 alpha-amino acid by a alpha-hydroxy acid” (Bioorg Med Chem Lett, 2005).)
